In paper PMC3086726 (Nuclear medicine and biology, 2010):
Read-outs that look alike come from different tables or passages of the source.

Experiments:
[1] = assay type: in vitro ADME; conditions: mouse, serum, pH 7.4
[2] = set-up: species or system CF-1 mice; conditions: mouse
[3] = In vitro stability of 99mTc-cyclized analogues in PBS; assay type: physicochemical; conditions: pH 7.4, 37 °C
Summary of the method: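 Test peptides were labelled with 99mTc by exchange from 99mTc-glucoheptonate (pH 7.9–8.1, 60 °C, 30 min), purified by radio-RP-HPLC, mixed with gentisic acid and evaporated. They were diluted in PBS or 1 mM cysteine, adjusted to pH 7.4 and incubated at 37 °C. Aliquots at 1, 2, 4 and 24 h were analysed by RP-HPLC for % intact. Replicate measurements used radio-TLC on C18 (10% ammonium acetate; 1:1 TFA-water/acetonitrile).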

[4] = Stability of 99mTc-cyclized analogues to cysteine challenge; assay type: physicochemical; conditions: pH 7.4, 37 °C

Question: Which “percent intact 99mTc-analogue post purification” value ([1]; 1 h) does the source give for “^99mTc-Ac-Cys^1,Tyr^3-octreotate [99mTc-2]” here?
Answer: 96.7 ± 0.8%

Question: And the “percent intact 99mTc-analogue post purification” value ([1]; 2 h)?
Answer: 97.1 ± 0.7%

Question: What about the “percent intact 99mTc-analogue post purification” value ([1]; 4 h) of the same substance?
Answer: 97.0 ± 0.2%

Question: What about the “percent intact 99mTc-analogue post purification” value ([1]; 24 h) of the same substance?
Answer: 94.7 ± 2.4%

Question: And the “In vivo biodistribution, Adrenals” value ([2]; 150 ug, 1 h)?
Answer: 0.63 ± 0.19 %ID/g

Question: What about the “In vivo biodistribution, Blood” value ([2]; 150 ug, 1 h) of the same substance?
Answer: 1.38 ± 0.15 %ID/g

Question: And the “In vivo biodistribution, Kidney” value ([2]; 150 ug, 1 h)?
Answer: 2.97 ± 0.19 %ID/g

Question: What about the “In vivo biodistribution, Lg. Int” value ([2]; 150 ug, 1 h) of the same substance?
Answer: 0.56 ± 0.04 %ID/g

Question: And the “In vivo biodistribution, Liver” value ([2]; 150 ug, 1 h)?
Answer: 1.78 ± 0.59 %ID/g

Question: And the “In vivo biodistribution, Muscle” value ([2]; 150 ug, 1 h)?
Answer: 0.43 ± 0.05 %ID/g

Question: And the “In vivo biodistribution, Pancreas” value ([2]; 150 ug, 1 h)?
Answer: 0.54 ± 0.10 %ID/g

Question: What about the “In vivo biodistribution, Sm. lnt” value ([2]; 150 ug, 1 h) of the same substance?
Answer: 24.29 ± 3.21 %ID/g

Question: What about the “In vivo biodistribution, Spleen” value ([2]; 150 ug, 1 h) of the same substance?
Answer: 0.47 ± 0.07 %ID/g

Question: And the “In vivo biodistribution, Stomach” value ([2]; 150 ug, 1 h)?
Answer: 5.69 ± 0.45 %ID/g

Question: What about the “In vivo biodistribution, Adrenals” value ([2]; 1 h) of the same substance?
Answer: 0.36 ± 0.04 %ID/g

Question: What about the “In vivo biodistribution, Blood” value ([2]; 1 h) of the same substance?
Answer: 0.95 ± 0.12 %ID/g

Question: What about the “In vivo biodistribution, Kidney” value ([2]; 1 h) of the same substance?
Answer: 2.61 ± 0.64 %ID/g

Question: And the “In vivo biodistribution, Lg. Int” value ([2]; 1 h)?
Answer: 0.53 ± 0.08 %ID/g

Question: What about the “In vivo biodistribution, Liver” value ([2]; 1 h) of the same substance?
Answer: 1.60 ± 0.17 %ID/g

Question: What about the “In vivo biodistribution, Muscle” value ([2]; 1 h) of the same substance?
Answer: 0.26 ± 0.02 %ID/g

Question: And the “In vivo biodistribution, Pancreas” value ([2]; 1 h)?
Answer: 0.46 ± 0.15 %ID/g

Question: What about the “In vivo biodistribution, Sm. lnt” value ([2]; 1 h) of the same substance?
Answer: 20.28 ± 3.58 %ID/g

Question: And the “In vivo biodistribution, Spleen” value ([2]; 1 h)?
Answer: 0.38 ± 0.09 %ID/g

Question: What about the “In vivo biodistribution, Stomach” value ([2]; 1 h) of the same substance?
Answer: 2.95 ± 1.42 %ID/g

Question: And the “In vivo biodistribution, Adrenals” value ([2]; 4 h)?
Answer: 0.22 ± 0.07 %ID/g

Question: What about the “In vivo biodistribution, Blood” value ([2]; 4 h) of the same substance?
Answer: 0.34 ± 0.04 %ID/g

Question: What about the “In vivo biodistribution, Kidney” value ([2]; 4 h) of the same substance?
Answer: 1.43 ± 0.34 %ID/g

Question: And the “In vivo biodistribution, Lg. Int” value ([2]; 4 h)?
Answer: 28.18 ± 4.57 %ID/g

Question: And the “In vivo biodistribution, Liver” value ([2]; 4 h)?
Answer: 0.47 ± 0.15 %ID/g

Question: What about the “In vivo biodistribution, Muscle” value ([2]; 4 h) of the same substance?
Answer: 0.08 ± 0.04 %ID/g

Question: What about the “In vivo biodistribution, Pancreas” value ([2]; 4 h) of the same substance?
Answer: 0.15 ± 0.03 %ID/g

Question: What about the “In vivo biodistribution, Sm. lnt” value ([2]; 4 h) of the same substance?
Answer: 1.94 ± 0.50 %ID/g

Question: What about the “In vivo biodistribution, Spleen” value ([2]; 4 h) of the same substance?
Answer: 0.12 ± 0.01 %ID/g

Question: What about the “In vivo biodistribution, Stomach” value ([2]; 4 h) of the same substance?
Answer: 3.88 ± 0.54 %ID/g

Question: What about the “In vivo biodistribution, Adrenals” value ([2]; 24 h) of the same substance?
Answer: 0.03 ± 0.01 %ID/g

Question: What about the “In vivo biodistribution, Blood” value ([2]; 24 h) of the same substance?
Answer: 0.06 ± 0.01 %ID/g

Question: What about the “In vivo biodistribution, Kidney” value ([2]; 24 h) of the same substance?
Answer: 0.48 ± 0.10 %ID/g

Question: What about the “In vivo biodistribution, Lg. Int” value ([2]; 24 h) of the same substance?
Answer: 1.18 ±0.66 %ID/g

Question: What about the “In vivo biodistribution, Liver” value ([2]; 24 h) of the same substance?
Answer: 0.11 ± 0.01 %ID/g

Question: What about the “In vivo biodistribution, Muscle” value ([2]; 24 h) of the same substance?
Answer: 0.01 ± 0.01 %ID/g

Question: What about the “In vivo biodistribution, Pancreas” value ([2]; 24 h) of the same substance?
Answer: 0.02 ± 0.01 %ID/g

Question: What about the “In vivo biodistribution, Sm. lnt” value ([2]; 24 h) of the same substance?
Answer: 0.22 ± 0.04 %ID/g

Question: And the “In vivo biodistribution, Spleen” value ([2]; 24 h)?
Answer: 0.04 ± 0.01 %ID/g

Question: What about the “In vivo biodistribution, Stomach” value ([2]; 24 h) of the same substance?
Answer: 0.61 ± 0.15 %ID/g

Question: And the “percent intact 99mTc-analogue post purification” value ([3]; 1 h)?
Answer: 98.3 ± 0.5%

Question: What about the “percent intact 99mTc-analogue post purification” value ([3]; 2 h) of the same substance?
Answer: 98.0 ± 0.2%

Question: And the “percent intact 99mTc-analogue post purification” value ([3]; 4 h)?
Answer: 97.8 ± 0.9%

Question: And the “percent intact 99mTc-analogue post purification” value ([3]; 24 h)?
Answer: 94.1 ± 1.4%

Question: And the “percent intact 99mTc-analogue post purification” value ([4]; 10 mM Cys, 1 h)?
Answer: 99.4 ± 0.3%

Question: And the “percent intact 99mTc-analogue post purification” value ([4]; 10 mM Cys, 2 h)?
Answer: 99.1 ± 0.5%

Question: What about the “percent intact 99mTc-analogue post purification” value ([4]; 10 mM Cys, 4 h) of the same substance?
Answer: 99.3 ± 0.1%

Question: And the “percent intact 99mTc-analogue post purification” value ([4]; 10 mM Cys, 24 h)?
Answer: 93.3 ± 0.7%

Question: What does the source list for ^99mTc-Ac-Tyr^3-octreotate [99mTc-1]?
Answer: percent intact 99mTc-analogue post purification ([1]; 1 h): 91.4 ± 1.8%; percent intact 99mTc-analogue post purification ([1]; 2 h): 81.7 ± 4.1%; percent intact 99mTc-analogue post purification ([1]; 4 h): 81.4 ± 4.7%; percent intact 99mTc-analogue post purification ([1]; 24 h): 51.2 ± 4.4%; In vivo biodistribution, Adrenals ([2]; 150 ug, 1 h): 2.18 ± 0.69 %ID/g; In vivo biodistribution, Blood ([2]; 150 ug, 1 h): 4.31 ± 0.44 %ID/g; In vivo biodistribution, Kidney ([2]; 150 ug, 1 h): 8.00 ± 1.74 %ID/g; In vivo biodistribution, Lg. Int ([2]; 150 ug, 1 h): 1.70 ± 0.18 %ID/g; In vivo biodistribution, Liver ([2]; 150 ug, 1 h): 6.47 ± 1.64 %ID/g; In vivo biodistribution, Muscle ([2]; 150 ug, 1 h): 0.68 ± 0.06 %ID/g; In vivo biodistribution, Pancreas ([2]; 150 ug, 1 h): 2.08 ± 0.31 %ID/g; In vivo biodistribution, Sm. lnt ([2]; 150 ug, 1 h): 10.91 ± 2.12 %ID/g; In vivo biodistribution, Spleen ([2]; 150 ug, 1 h): 1.74 ± 0.24 %ID/g; In vivo biodistribution, Stomach ([2]; 150 ug, 1 h): 14.18 ± 4.97 %ID/g; In vivo biodistribution, Adrenals ([2]; 1 h): 1.53 ± 0.30 %ID/g; In vivo biodistribution, Blood ([2]; 1 h): 3.81 ± 0.10 %ID/g; In vivo biodistribution, Kidney ([2]; 1 h): 12.05 ± 2.14 %ID/g; In vivo biodistribution, Lg. Int ([2]; 1 h): 2.55 ± 0.21 %ID/g; In vivo biodistribution, Liver ([2]; 1 h): 4.17 ± 0.34 %ID/g; In vivo biodistribution, Muscle ([2]; 1 h): 0.53 ± 0.06 %ID/g; In vivo biodistribution, Pancreas ([2]; 1 h): 1.49 ± 0.06 %ID/g; In vivo biodistribution, Sm. lnt ([2]; 1 h): 15.48 ± 3.35 %ID/g; In vivo biodistribution, Spleen ([2]; 1 h): 1.30 ± 0.17 %ID/g; In vivo biodistribution, Stomach ([2]; 1 h): 11.69 ± 10.10 %ID/g; In vivo biodistribution, Adrenals ([2]; 4 h): 0.86 ± 0.43 %ID/g; In vivo biodistribution, Blood ([2]; 4 h): 1.50 ± 0.29 %ID/g; In vivo biodistribution, Kidney ([2]; 4 h): 6.54 ± 0.23 %ID/g; In vivo biodistribution, Lg. Int ([2]; 4 h): 22.09 ± 4.99 %ID/g; In vivo biodistribution, Liver ([2]; 4 h): 1.58 ± 0.06 %ID/g; In vivo biodistribution, Muscle ([2]; 4 h): 0.25 ± 0.06 %ID/g; In vivo biodistribution, Pancreas ([2]; 4 h): 0.55 ± 0.04 %ID/g; In vivo biodistribution, Sm. lnt ([2]; 4 h): 2.02 ± 0.67 %ID/g; In vivo biodistribution, Spleen ([2]; 4 h): 0.55 ± 0.13 %ID/g; In vivo biodistribution, Stomach ([2]; 4 h): 7.54 ± 4.16 %ID/g; In vivo biodistribution, Adrenals ([2]; 24 h): 0.12 ± 0.03 %ID/g; In vivo biodistribution, Blood ([2]; 24 h): 0.15 ± 0.02 %ID/g; In vivo biodistribution, Kidney ([2]; 24 h): 2.04 ± 0.37 %ID/g; In vivo biodistribution, Lg. Int ([2]; 24 h): 3.08 ± 1.60 %ID/g; In vivo biodistribution, Liver ([2]; 24 h): 0.39 ± 0.03 %ID/g; In vivo biodistribution, Muscle ([2]; 24 h): 0.05 ± 0.02 %ID/g; In vivo biodistribution, Pancreas ([2]; 24 h): 0.07 ± 0.01 %ID/g; In vivo biodistribution, Sm. lnt ([2]; 24 h): 0.68 ± 0.20 %ID/g; In vivo biodistribution, Spleen ([2]; 24 h): 0.08 ± 0.01 %ID/g; In vivo biodistribution, Stomach ([2]; 24 h): 1.26 ± 0.49 %ID/g; uptake in the various tissues and organs relative to TATE and 99mTc-2 ([2]; in vivo): two to four times higher; percent intact 99mTc-analogue post purification ([3]; 1 h): 90.2 ± 2.4%; percent intact 99mTc-analogue post purification ([3]; 2 h): 83.4 ± 5.2%; percent intact 99mTc-analogue post purification ([3]; 4 h): 76.3 ± 3.4%; percent intact 99mTc-analogue post purification ([3]; 24 h): 52.0 ± 5.6%; percent intact 99mTc-analogue post purification ([4]; 1 mM Cys, 1 h): 97.1 ± 3.3%; percent intact 99mTc-analogue post purification ([4]; 1 mM Cys, 2 h): 95.1 ± 2.7%; percent intact 99mTc-analogue post purification ([4]; 1 mM Cys, 4 h): 87.2 ± 1.0%; percent intact 99mTc-analogue post purification ([4]; 1 mM Cys, 24 h): 81.7 ± 1.8%; percent intact 99mTc-analogue post purification ([4]; 10 mM Cys, 1 h): 60.1 ± 5.1%; percent intact 99mTc-analogue post purification ([4]; 10 mM Cys, 2 h): 55.8 ± 6.9%; percent intact 99mTc-analogue post purification ([4]; 10 mM Cys, 4 h): 38.9 ± 3.7%; percent intact 99mTc-analogue post purification ([4]; 10 mM Cys, 24 h): 22.9 ± 4.5%
